From ChEMBL document CHEMBL1127684, “Enkephalin analogs as systemically active antinociceptive agents: O- and N-alkylated derivatives of the dipeptide amide L-2,6-dimethyltyrosyl-N-(3-phenylpropyl)-D-alaninamide” (J Med Chem, 1994)
Active and inactive are the calls of the source. The rule behind the calls is not given here.

Experiments:
Mus musculus [1] = assay: Effective dose administered intragastricly in mouse writhing assay; format: functional; conditions: po
Mus musculus [2] = assay: Effective dose administered subcutaneously in mouse writhing assay; format: functional
Method in brief: (§1)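 Mouse phenylbenzoquinone-induced abdominal stretch (writhing) assay with subcutaneous dosing. […] 10 mg/kg was the highest dose tested.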

[3] = target: T1, Delta-type opioid receptor (Rattus norvegicus, UniProt P33533); assay: Displacement of [3H]DSLET from rat brain membrane delta opioid receptor
T1 sequence (P33533 whole entry): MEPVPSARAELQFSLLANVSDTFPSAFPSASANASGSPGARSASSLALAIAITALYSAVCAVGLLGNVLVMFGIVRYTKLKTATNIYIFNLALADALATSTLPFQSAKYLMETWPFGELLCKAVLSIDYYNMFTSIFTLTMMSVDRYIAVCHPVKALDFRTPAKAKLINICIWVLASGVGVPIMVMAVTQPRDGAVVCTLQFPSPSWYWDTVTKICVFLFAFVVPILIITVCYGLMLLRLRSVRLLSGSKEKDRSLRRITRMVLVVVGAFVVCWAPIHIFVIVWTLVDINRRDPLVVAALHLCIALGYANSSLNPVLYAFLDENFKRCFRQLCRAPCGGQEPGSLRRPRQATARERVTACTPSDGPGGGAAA
Method in brief: (§2)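 Forebrain membranes from male Sprague-Dawley rats (150–300 g, cerebellum and hindbrain removed), washed and preincubated 1 h at 25 °C. Binding run in triplicate at 37 °C in 50 mM Tris/HCl pH 7.4, ~1 mg/mL protein, [3H]DSLET 1.0 nM, with varying compound concentrations. Nonspecific binding defined with 10 μM levorphanol. IC50 taken from log-logit plots of concentration vs percent displacement.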

Mus musculus [4] = assay: Effective dose administered intragastricly in mouse writhing assay; No significant inhibition at 10 mg/kg, the highest dose tested; format: functional, organism-based; parameters: dose 10 mg/kg
Opioid receptor = Opioid receptor (Rattus norvegicus, UniProt P33533+P34975+P33535); assay: Affinity for the opioid receptor by displacement of tritiated naloxone from rat brain membranes.; format: cell membranes, Membrane
Method in brief: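 Rat brain membranes with the cerebellum removed. Competition against [3H]naloxone as a nonselective opioid label, with the radioligand at or near its Kd. Reported as IC50 (nM).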

Mus musculus [5] = assay: Effective dose administered subcutaneously in mouse writhing assay; not significant; format: functional, organism-based; method in brief: as §1
Mus musculus [6] = assay: Effective dose administered subcutaneously in mouse writhing assay; No significant inhibition at 10 mg/kg, the highest dose tested; format: functional, organism-based; parameters: dose 10 mg/kg; method in brief: as §1
Mu-type opioid receptor [7] = target: T2, Mu-type opioid receptor (Rattus norvegicus, UniProt P33535); assay: Affinity for mu opioid receptor was measured by displacement of tritiated DAMGO from rat brain membranes; format: cell membranes, Membrane
T2 sequence (P33535 whole entry): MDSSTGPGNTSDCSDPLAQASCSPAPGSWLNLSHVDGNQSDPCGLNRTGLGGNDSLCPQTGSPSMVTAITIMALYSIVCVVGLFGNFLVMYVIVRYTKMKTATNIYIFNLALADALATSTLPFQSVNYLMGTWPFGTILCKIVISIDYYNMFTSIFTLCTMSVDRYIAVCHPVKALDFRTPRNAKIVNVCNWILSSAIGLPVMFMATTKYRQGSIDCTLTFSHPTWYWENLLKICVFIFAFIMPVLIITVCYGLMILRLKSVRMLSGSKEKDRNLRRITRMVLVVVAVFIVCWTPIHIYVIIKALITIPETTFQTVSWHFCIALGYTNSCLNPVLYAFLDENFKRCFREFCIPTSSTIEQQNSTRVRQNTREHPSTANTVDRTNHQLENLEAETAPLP
Method in brief: as §2, with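 “[3H]DAMGO 2.0” for “[3H]DSLET 1.0”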

Mu-type opioid receptor [8] = target: T2, Mu-type opioid receptor; assay: Inhibitory concentration was evaluated against mu opioid receptor by the displacement of tritiated DAMGO from rat brain membranes; format: cell membranes, Membrane
Method in brief: as §2, with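 “[3H]DAMGO 2.0” for “[3H]DSLET 1.0”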

[9] = target: T1, Delta-type opioid receptor; assay: (§3) Inhibitory concentration was evaluated against delta opioid receptor by the displacement of tritiated DSLET from rat brain membranes; format: cell membranes, Membrane; method in brief: as §2
[10] = target: Kappa-type opioid receptor (Rattus norvegicus, UniProt P34975); assay: Inhibitory concentration was evaluated against kappa opioid receptor by displacement of tritiated U-69593 from rat brain membranes; format: cell membranes, Membrane
Chain of Kappa-type opioid receptor (P34975 whole entry): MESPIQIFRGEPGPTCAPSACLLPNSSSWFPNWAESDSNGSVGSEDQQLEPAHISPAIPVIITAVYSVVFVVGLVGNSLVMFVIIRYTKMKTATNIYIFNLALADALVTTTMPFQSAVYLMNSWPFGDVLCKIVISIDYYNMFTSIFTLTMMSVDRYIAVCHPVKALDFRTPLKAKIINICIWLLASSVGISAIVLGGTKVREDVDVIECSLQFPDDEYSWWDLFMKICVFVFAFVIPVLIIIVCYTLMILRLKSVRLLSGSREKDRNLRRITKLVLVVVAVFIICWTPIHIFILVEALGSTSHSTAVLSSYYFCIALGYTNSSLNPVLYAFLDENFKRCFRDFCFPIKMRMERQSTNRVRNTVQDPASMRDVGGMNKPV

[11] = target: T1, Delta-type opioid receptor; assay: as §3; format: functional, cell membranes, Membrane; method in brief: as §2
[12] = Mus musculus, sc, read-out: ED50

Row | SMILES | ED50 (Mus musculus [1]) [mg/kg] | ED50 (Mus musculus [2]; [12]) [mg/kg] | IC50 [3] [nM] | ED50 (Mus musculus [4]) | IC50 (Opioid receptor) [nM] | ED50 (Mus musculus [6]) | IC50 (Mu-type opioid receptor [7]) [nM] | further results
1 | C=CCOc1cc(C)c(CC(N)C(=O)N[C@H](C)C(=O)NCCCc2ccccc2)c(C)c1 (some centres not stated) | 14.9 | 12.4 | 600 | – | – | – | – | –
2 | C=CCN(C(=O)[C@@H](N)Cc1c(C)cc(O)cc1C)[C@H](C)C(=O)NCCCc1ccccc1 | – | – | – | inactive | 280 | – | – | ED50 (Mus musculus [5]): inactive
3 | COc1cc(C)c(C[C@H](N)C(=O)N[C@H](C)C(=O)NCCCc2ccccc2)c(C)c1 (stereo in doubt; 20c) | 2.7 | – | – | – | 420 | – | – | ED50 (Mus musculus [2]): 3.5 mg/kg
4 | Cc1cc(OCc2ccc(C#N)cc2)cc(C)c1CC(N)C(=O)N[C@H](C)C(=O)NCCCc1ccccc1 (some centres not stated) | – | – | > 1000 | inactive | 17 | inactive | 28.6 | –
5 | Cc1cc(OCc2ccccc2)cc(C)c1C[C@H](N)C(=O)N[C@H](C)C(=O)NCCCc1ccccc1 | 2.4 | 1.8 | 55 | – | 360 | – | 4 | IC50 (Mu-type opioid receptor [8]): 0.92 nM; IC50 [9]: 133 nM; IC50 [10]: 2520 nM
6 | Cc1cc(OCc2ccc(C(=O)O)cc2)cc(C)c1C[C@H](N)C(=O)N[C@H](C)C(=O)NCCCc1ccccc1 | – | – | – | inactive | 83 | inactive | – | –
7 | Cc1cc(O)cc(C)c1C[C@H](N)C(=O)N(C)[C@H](C)C(=O)NCCCc1ccccc1 | 3.1 | 0.07 | 4.4 | – | – | – | 0.1 | IC50 (Mu-type opioid receptor [8]): 0.2 nM; IC50 [9]: 8 nM; IC50 [10]: 316 nM
8 | CCOc1cc(C)c(CC(N)C(=O)N[C@H](C)C(=O)NCCCc2ccccc2)c(C)c1 (some centres not stated) | – | – | – | inactive | 130 | inactive | – | –
9 | COc1cc(C)c(CC(N)C(=O)N[C@H](C)C(=O)NCCCc2ccccc2)c(C)c1 (some centres not stated) | 2.3 | 4.3 | – | – | 290 | – | – | –
10 | CNC(Cc1c(C)cc(OCc2ccccc2)cc1C)C(=O)N[C@H](C)C(=O)NCCCc1ccccc1 (some centres not stated) | – | ~10 | – | inactive | 53 | – | – | –
11 | COc1cc(C)c(C[C@H](N)C(=O)N[C@H](C)C(=O)NCCCc2ccccc2)c(C)c1 (stereo in doubt; 20b) [listing 1 of 2 here] | – | – | > 1000 | – | 50 | – | 57 | IC50 (Mu-type opioid receptor [8]): 32 nM; ED50 (Mus musculus [2]): 0.7 mg/kg; IC50 [9]: 2090 nM; IC50 [10]: 19800 nM
12 | Cc1cc(OCc2ccc(F)cc2)cc(C)c1CC(N)C(=O)N[C@H](C)C(=O)NCCCc1ccccc1 (some centres not stated) | – | 2.7 | 385 | inactive | 18 | – | 17.5 | IC50 (Mu-type opioid receptor [8]): 8.73 nM; IC50 [10]: 10800 nM; IC50 [11]: 367 nM
13 | C=CCN(C(=O)C(N)Cc1c(C)cc(O)cc1C)[C@H](C)C(=O)NCCCc1ccccc1 (some centres not stated) | – | 0.7 | – | inactive | 1.3 | – | – | –
14 | Cc1cc(OCc2ccccc2)cc(C)c1C[C@@H](N)C(=O)N[C@H](C)C(=O)NCCCc1ccccc1 | 12.9 | 2.3 | – | – | 22 | – | – | IC50 (Mu-type opioid receptor [8]): 44.7 nM; IC50 [9]: 1800 nM; IC50 [10]: 17500 nM
15 | Cc1cc(O)cc(C)c1CC(N)C(=O)N[C@H](C)C(=O)N(C)CCCc1ccccc1 (some centres not stated) | – | – | – | inactive | 300 | inactive | – | –
16 | Cc1cc(O)cc(C)c1CC(C)(N)C(=O)N[C@H](C)C(=O)NCCCc1ccccc1 (some centres not stated) | 3.7 | 3 | 64 | – | 150 | – | 2 | IC50 (Mu-type opioid receptor [8]): 1.1 nM; IC50 [9]: 124 nM; IC50 [10]: 1380 nM
17 | Cc1cc(O)cc(C)c1C[C@H](N)C(=O)N(CC1CC1)[C@H](C)C(=O)NCCCc1ccccc1 (stereo in doubt; 18c) [listing 1 of 2 here] | – | – | 409 | – | – | – | 23.7 | –
18 | Cc1cc(O)cc(C)c1C[C@H](N)C(=O)N(CC1CC1)[C@H](C)C(=O)NCCCc1ccccc1 (stereo in doubt; 18b) [listing 1 of 2 here] | – | – | – | inactive | – | – | – | –
19 | CN[C@@H](Cc1c(C)cc(O)cc1C)C(=O)N[C@H](C)C(=O)NCCCc1ccccc1 | – | – | – | inactive | 140 | inactive | – | –
20 | Cc1cc(O)cc(C)c1C[C@H](N)C(=O)N(CC1CC1)[C@H](C)C(=O)NCCCc1ccccc1 (stereo in doubt; 18b) [listing 2 of 2 here] | – | 0.5 | 9.4 | – | – | – | 0.4 | IC50 (Mu-type opioid receptor [8]): 0.5 nM; IC50 [9]: 10 nM; IC50 [10]: 1000 nM
21 | Cc1ccccc1COc1cc(C)c(CC(N)C(=O)N[C@H](C)C(=O)NCCCc2ccccc2)c(C)c1 (some centres not stated) | – | – | – | inactive | – | inactive | – | –
22 | Cc1cc(O)cc(C)c1CC(N)C(=O)N(C)[C@H](C)C(=O)NCCCc1ccccc1 (some centres not stated) | 1.3 | 1.7 | – | – | 0.6 | – | – | –
23 | Cc1cc(OCc2ccc([N+](=O)[O-])cc2)cc(C)c1CC(N)C(=O)N[C@H](C)C(=O)NCCCc1ccccc1 (some centres not stated) | 6.8 | 2.3 | 127 | – | 2.9 | – | 3.5 | –
24 | CN[C@H](Cc1c(C)cc(O)cc1C)C(=O)N[C@H](C)C(=O)NCCCc1ccccc1 | – | – | – | inactive | 1800 | inactive | – | –
25 | COc1cc(C)c(C[C@H](N)C(=O)N[C@H](C)C(=O)NCCCc2ccccc2)c(C)c1 (stereo in doubt; 20b) [listing 2 of 2 here] | – | – | – | inactive | – | – | – | –
26 | Cc1cc(O)cc(C)c1C[C@H](N)C(=O)N(CC1CC1)[C@H](C)C(=O)NCCCc1ccccc1 (stereo in doubt; 18c) [listing 2 of 2 here] | – | – | – | inactive | – | inactive | – | –
27 | Cc1cc(O)cc(C)c1CC(N)C(=O)N(CC1CC1)[C@H](C)C(=O)NCCCc1ccccc1 (some centres not stated) | – | 2.4 | – | inactive | 10 | – | – | –
28 | Cc1cc(OCc2ccc(C(C)(C)C)cc2)cc(C)c1CC(N)C(=O)N[C@H](C)C(=O)NCCCc1ccccc1 (some centres not stated) | – | – | – | inactive | 0.5 | inactive | – | –
29 | Cc1cc(OCc2ccc(C(=O)O)cc2)cc(C)c1CC(N)C(=O)N[C@H](C)C(=O)NCCCc1ccccc1 (some centres not stated) | – | – | 882 | inactive | – | inactive | 12.3 | –
30 | Cc1cc(O)cc(C)c1CC(N)C(=O)N[C@H](C)C(=O)NCCCc1ccccc1 (some centres not stated) | 2 | 0.5 | 8.6 | – | 0.1 | – | 0.2 | IC50 (Mu-type opioid receptor [8]): 0.13 nM; IC50 [9]: 9.57 nM; IC50 [10]: 221 nM
